Here are results for eleven molecules from ChEMBL document CHEMBL1123121, “Aminotetralone analogues of ketamine: synthesis and evaluation of hypnotic and locomotor properties in mice” (1985).

The assay has as its system Mus musculus. Put plainly: Ability to cause […] in mice represented as no. of counts for each animal for a total of 90 min when 100 mg/kg dose was administered intraperitoneally. In kind it is functional. The conditions noted are these: route intraperitoneal. In a few lines: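 Mice given the compound intraperitoneally at 100 mg kg-1, dissolved in distilled water; controls received 0.2 mL normal saline. Each mouse was placed on an electronic activity monitor and its counts were recorded for 90 min after injection. Counts per minute were taken as total counts divided by 90. Six animals per group, mean ± SEM, groups compared by Duncan's multiple-range test. Experiments were run between 13.00 and 17.00 h at 20-24 °C.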
Take `CNC1(C)C(=O)CCc2ccccc21` (stereo unspecified): the Counts was determined as 25.8 min⁻¹.
The result for `CN(C)C1(C)C(=O)CCc2ccccc21` (stereo unspecified) reads 22.9 min⁻¹; that for `CN(C)C1(C)c2ccccc2CCC1O` (stereo unspecified), 37.5 min⁻¹; that for `CC1(N)C(=O)CCc2ccccc21` (stereo unspecified), 27.2 min⁻¹.
The result for `CNC1(C)c2ccccc2CCC1O` (stereo unspecified) reads 20.2 min⁻¹; that for `CC1(N)c2ccccc2CCC1O` (stereo unspecified), 16.2 min⁻¹; that for `CC1(N)CCc2ccccc2C1=O` (stereo unspecified), 60.6 min⁻¹.
The result for `CC1(N2CCCCC2)c2ccccc2CCC1O` (stereo unspecified) reads 21.6 min⁻¹; that for `CN(C)C1(C)CCc2ccccc2C1=O` (stereo unspecified), 67.1 min⁻¹.
`CC1(N2CCCCC2)C(=O)CCc2ccccc21` (stereo unspecified) yielded a Counts of 4.4 min⁻¹.
`CNC1(c2ccccc2Cl)CCCCC1=O` (stereo unspecified) [KETAMINE] yielded a Counts of 94.3 min⁻¹.
